Laboratory results from ChEMBL document CHEMBL1275571, “Impact of self-assembly properties on antibacterial activity of short acyl-lysine oligomers” (Antimicrob Agents Chemother, 2008).
Values after ≈ are worked out from the molar mass of the structure shown. Non-standard residues stand in square brackets, D forms with d. Residues, ends and D or L forms follow the SMILES beside them. *: point of attachment. Palmitoyl = CCCCCCCCCCCCCCCC(=O)*; 12Ado = NCCCCCCCCCCCC(=O)O

What was measured:
Escherichia coli = assay: Antimicrobial activity against Escherichia coli ATCC 35218 by microdilution method; format: functional
Summary of the method: (§1)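 Overnight LB cultures were diluted 10,000-fold and used at 2 × 105 to 4 × 10^5 CFU/ml (LB pH 7.4). They were mixed 1:1 with compound in twofold serial dilutions from 0 to 50 μΜ. Plates were incubated overnight at 37°C and read by OD620. The MIC is the concentration giving 100% inhibition. Values are from at least two independent assays run in duplicate.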

Pseudomonas aeruginosa = assay: Antimicrobial activity against Pseudomonas aeruginosa ATCC 9027 by microdilution method; format: functional; summary of the method: as §1
Staphylococcus aureus = assay: Antimicrobial activity against Staphylococcus aureus ATCC 25923 by microdilution method; format: functional; summary of the method: as §1
Enterococcus faecalis = assay: Antimicrobial activity against Enterococcus faecalis ATCC 29212 by microdilution method; format: functional; summary of the method: as §1
[1] = Cytotoxicity against human RBC assessed as hemolysis; format: organism-based; details: human red blood cells (RBC), read-out: LC50 (the source's name)
Summary of the method: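 Human red blood cells at 1% hematocrit incubated 3 h at 37°C with the compound in PBS (50 mM sodium phosphate, 150 mM NaCl, pH 7.4). Value is the concentration giving 50% hemolysis (LC50, μM). Values are rounded up to the nearest half unit, as means ± standard deviations of at least four independent experiments run in duplicate.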

Lipid bilayer [2] = assay: Apparent affinity to phospholipid membrane in cell-free system at low concentration range of 0.16 to 2.5 uM
Summary of the method: (§2)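 Surface plasmon resonance on a POPC-POPG (3:1) small-unilamellar-vesicle bilayer on an L1 chip. Compound was in PBS pH 7.4 at the low series (0.16, 0.31, 0.62, 1.25, 2.5 μM), duplicate injections each. Affinity constants were calculated with a two-step binding model from the average of five duplicated binding curves.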

Lipid bilayer [3] = assay: Apparent affinity to phospholipid membrane in cell-free system at high concentration range of 3.1 to 50 uM
Summary of the method: (§3)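 SPR on an L1 chip, with small unilamellar vesicles of POPC-POPG (3:1 molar ratio) as the bilayer. Compound was in PBS pH 7.4 and injected in the high series (3.1, 6.25, 12.5, 25, 50 μM), two injections per concentration. Association and dissociation curves were fitted to a two-step binding model. Constants come from five duplicated curves.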

Lipid bilayer [4] = assay: Adhesion affinity to phospholipid membrane in cell-free system at low concentration range of 0.16 to 2.5 uM; summary of the method: as §2
Lipid bilayer [5] = assay: Adhesion affinity to phospholipid membrane in cell-free system at high concentration range of 3.1 to 50 uM; summary of the method: as §3

Which MBC (Escherichia coli) does the source give for `CCCCCC/C=C\CCCCCCCC(=O)N[C@@H](CCCCN)C(=O)N[C@@H](CCCCN)C(=O)NCCCCCCCCCCCC(=O)N[C@@H](CCCCN)C(N)=O` here?
The MBC was 12.5 µM (≈ 10.4 µg/mL).

And the MIC (Escherichia coli)?
The MIC was 6 µM (≈ 5.01 µg/mL).

What about the MBC (Pseudomonas aeruginosa) of the same compound?
The MBC was 50 µM (≈ 41.8 µg/mL).

And the MIC (Pseudomonas aeruginosa)?
Its MIC is 12.5 µM (≈ 10.4 µg/mL).

What about the MBC (Staphylococcus aureus) of the same compound?
The MBC was 6 µM (≈ 5.01 µg/mL).

And the MIC (Staphylococcus aureus)?
Its MIC is 3 µM (≈ 2.51 µg/mL).

What about the MBC (Enterococcus faecalis) of the same compound?
The MBC was 6 µM (≈ 5.01 µg/mL).

And the HC50 [1]?
Its HC50 is 8.5 µM.

And the Kapp (Lipid bilayer [2])?
Its Kapp is 1.7 ×10⁷ /M.

And the Kapp (Lipid bilayer [3])?
The Kapp was 4.5 ×10⁷ /M.

And the K (Lipid bilayer [4])?
The K was 2.1 ×10⁶ /M.

And the K (Lipid bilayer [5])?
The K was 1.5 ×10⁶ /M.

For `CCCCCCCCCCCCCCCC(=O)N[C@@H](CCCCN)C(=O)N[C@@H](CCCCN)C(=O)NCCCCCCCCCCCC(=O)N[C@@H](CCCCN)C(N)=O` (Palmitoyl-KK[12Ado]K-NH2), which MBC (Escherichia coli) is on record?
Its MBC is over 50 µM.

And the MIC (Escherichia coli)?
The MIC was 25 µM (≈ 20.9 µg/mL).

What about the MBC (Pseudomonas aeruginosa) of the same compound?
Its MBC is over 50 µM.

What about the MIC (Pseudomonas aeruginosa) of the same compound?
Its MIC is over 25 µM.

What about the MBC (Staphylococcus aureus) of the same compound?
The MBC was over 25 µM.

What about the MIC (Staphylococcus aureus) of the same compound?
Its MIC is 6 µM (≈ 5.02 µg/mL).

And the MBC (Enterococcus faecalis)?
The MBC was over 25 µM.

And the HC50 [1]?
The HC50 was 15 µM.

And the Kapp (Lipid bilayer [2])?
Its Kapp is 8.3 ×10⁷ /M.

And the Kapp (Lipid bilayer [3])?
Its Kapp is 4.3 ×10⁴ /M.

And the K (Lipid bilayer [4])?
The K was 2.2 ×10⁶ /M.

And the K (Lipid bilayer [5])?
The K was 4.3 ×10⁵ /M.
